This is a sample that favours compounds with a hit; in the whole collection about 4.1% have one here.
KCNQ1 inh – human KCNQ1 channel inhibition | P51787 | CHO-K1 KCNQ1, FluxOR thallium flux fluorescence; hits give high values | B-score at 10 µM | 1.3% of 310,000 active;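 active = compounds whose thallium flux B-score, printed positive for inhibition, exceeds three library SD while starting fluorescence stays within three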;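 also: channel opened by potassium depolarization with thallium stimulus after 20 min compound exposure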
KCNK9 block – human KCNK9 channel inhibition; Q9NPC2; HEK293 KCNK9, FluxOR thallium flux fluorescence; hits give low values; B-score at 10 µM; 1.2% of 310,000 active;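 active = ratio B-score over 3 SD below the library mean, with starting fluorescence within 5 SD of its mean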;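 also: negative B-score means less thallium flux so channel inhibition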
KCNQ1 pot – potentiators or activators of human KCNQ1 potassium channel; P51787; CHO-K1 KCNQ1, thallium flux FluxOR fluorescence; hits give high values; B-score at 10 µM; 0.35% of 310,000 active; AID 2648;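 active = fluorescence ratio B-score, a plate-corrected score, at least three library SD, with initial intensity B-score within 5 SD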
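System: CHO-K1 cells stably expressing KCNQ1 / Medium: assay buffer for compound exposure, DMSO matched across wells / Reagent: thallium- and potassium-containing depolarizing buffer / Compound: one concentration, matched DMSO / Incubation: 20 min compound pretreatment at room temperature / Measured by: kinetic FluxOR fluorescence, 10 s baseline plus 110 s post-stimulus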
Cl transport mod – modulates chloride dependent transport by human KCC2; KCC2 cells, thallium flux FluoZin-2 fluorescence; 2.2% of 190,000 active; B-score of Tl+ flux slope (higher = more flux/activation; lower = inhibition) at 10 µM; Q9H2X9;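 active = thallium flux slope and its plate-corrected score both differing from the plate sample mean at a set confidence after two filtering rounds, in either direction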;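 also: slope of fluorescence scaled to starting intensity during 10 to 20 s after thallium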
KCNK3 inh – human KCNK3 channel inhibition, primary screen | CHO-KCNK3 thallium flux, FluxOR fluorescence; hits give low values | B-score at 10 µM | 0.84% of 340,000 active;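 active = B-score under library mean minus 4 SD, starting fluorescence ratio at most library mean plus 5 SD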;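 also: more negative B-score means stronger inhibition of thallium flux through KCNK3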
Target sequence (O14649 whole entry, looked up): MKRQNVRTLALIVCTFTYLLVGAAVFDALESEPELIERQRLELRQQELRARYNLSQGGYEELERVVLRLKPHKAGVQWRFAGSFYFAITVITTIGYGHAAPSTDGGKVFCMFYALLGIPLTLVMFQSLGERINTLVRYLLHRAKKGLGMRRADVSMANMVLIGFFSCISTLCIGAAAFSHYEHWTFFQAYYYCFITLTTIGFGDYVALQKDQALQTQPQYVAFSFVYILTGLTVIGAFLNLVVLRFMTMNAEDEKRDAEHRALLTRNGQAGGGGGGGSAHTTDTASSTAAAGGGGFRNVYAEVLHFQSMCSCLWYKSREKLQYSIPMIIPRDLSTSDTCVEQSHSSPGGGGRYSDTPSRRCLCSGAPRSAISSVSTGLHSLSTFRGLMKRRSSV
hERG rescue – shields human hERG channel from block by proarrhythmic agents; Q12809; 0.51% of 310,000 active; activation (rescue from dofetilide block), less the hit threshold, % at 10 µM; CHO-hERG, FluxOR thallium flux, dofetilide IC70 present;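 active = activation above the mean of controls blocked by dofetilide plus 5 SD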;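 also: thallium influx through hERG after potassium depolarization seen as dye fluorescence rise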
KCNK9 inh conf – human KCNK9 inhibitor confirmation | shares compounds with KCNK9 block | HEK293 KCNK9 cells, FluxOR thallium flux fluorescence | inhibition, % at 10 µM | 43% of 4,900 active | AID 492992;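 active = thallium signal inhibited by more than 5 SD of the compound-free buffer control wells, on both duplicate plates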;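 also: 0% = assay buffer control wells without compound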
Kir2-1 spec – tests whether KCNK9 modulators also affect mouse Kir2.1. shares compounds with KCNK9 block. Kir2.1 cells, FluxOR thallium flux fluorescence. inhibition, % at 10 µM. 4% of 4,900 active;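 active = thallium signal drop more than 5 SD beyond the mean of the no-compound control wells, seen in both duplicate plates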;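 also: signal is fluorescence rise after thallium addition divided by baseline fluorescence; plate controls were assay buffer only for no effect and full block by chlorpromazine control for full effect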
KCNK9 uninduced – second check of KCNK9 modulator effects in non-induced HEK293 cells; 40% of 4,900 active; shares compounds with KCNK9 block; FluxOR thallium flux; inhibition, % at 10 µM;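 active = thallium signal drop beyond 5 SD of the untreated control mean, on both duplicate plates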;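 also: plate controls were buffer only IC0 wells for no effect and SID17386958 at its maximal inhibitory level for full effect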
Numbers without * were called inactive.

For COc1nc(Nc2cccc([N+](=O)[O-])c2)nc(OC)n1 the results were KCNQ1 inh inactive, KCNK9 block inactive, KCNQ1 pot inactive, Cl transport mod 1.64, KCNK3 inh inactive and hERG rescue -6.5.
For COc1ccc(NC(=O)c2cnc(SCC(=O)NCCc3ccccc3)n(C)c2=O)cc1 the results were KCNQ1 inh inactive, KCNK9 block inactive, KCNQ1 pot inactive, KCNK3 inh inactive and hERG rescue -4.5.
For Cc1ccc(-c2noc(CSc3nnc(CCc4ccccc4)n3-c3ccccc3)n2)cc1 the results were KCNQ1 inh inactive, KCNK9 block -10.2*, KCNQ1 pot inactive, Cl transport mod -1.5, KCNK3 inh inactive, hERG rescue -10.1, KCNK9 inh conf inactive, Kir2-1 spec inactive and KCNK9 uninduced 36.5%*.
`Cc1ccc[n+](/C(=C\C(=C=[N-])C#N)C(=O)c2ccc(Cl)cc2)c1` gave KCNQ1 inh inactive, KCNK9 block inactive, KCNQ1 pot inactive, Cl transport mod -0.656, KCNK3 inh inactive and hERG rescue -3.2.
Screening CCN1CCN(c2nc(N)c([N+](=O)[O-])c(Nc3cccc(C)c3)n2)CC1 returned KCNQ1 inh inactive, KCNK9 block inactive, KCNQ1 pot inactive, Cl transport mod 0.506, KCNK3 inh inactive and hERG rescue -9.7.
`CCOC(=O)C1(CC2CC2)CCN(Cc2ccc3cccc(F)c3n2)CC1` gave KCNQ1 inh inactive, KCNK9 block inactive, KCNQ1 pot inactive, Cl transport mod -0.367, KCNK3 inh inactive, hERG rescue -5.9, KCNK9 inh conf inactive, Kir2-1 spec inactive and KCNK9 uninduced inactive.
For CCOC(=O)c1ccc(NC(=O)C2C3CCCCC32)cc1 (stereo not drawn) the results were KCNQ1 inh inactive, KCNK9 block -9.42*, KCNQ1 pot inactive, KCNK3 inh inactive, hERG rescue -3.0, KCNK9 inh conf inactive, Kir2-1 spec inactive and KCNK9 uninduced inactive.
`CC(C)CCC[C@@H](C)[C@H]1CC[C@H]2[C@@H]3C(=O)C=C4C[C@@H](O)CC[C@]4(C)[C@H]3CC[C@]12C` gave KCNQ1 inh inactive, KCNK9 block inactive, KCNQ1 pot inactive, KCNK3 inh inactive and hERG rescue -6.4.
Screening O=C1CC(N2CCC(c3nc4ccccc4o3)CC2)C(=O)N1c1cc(Cl)cc(Cl)c1 (stereo not drawn) returned KCNQ1 inh 8*, KCNK9 block -8.6*, KCNQ1 pot inactive, Cl transport mod -0.373, KCNK3 inh inactive, hERG rescue -5.8, KCNK9 inh conf 43.0%*, Kir2-1 spec inactive and KCNK9 uninduced inactive.
Screening COc1ccc(-c2csc(Nc3ccc(S(=O)(=O)Nc4cc(C)on4)cc3)n2)cc1C returned KCNQ1 inh inactive, KCNK9 block -8.74*, KCNQ1 pot inactive, Cl transport mod -1.98, KCNK3 inh inactive, hERG rescue -38.4, KCNK9 inh conf 55.5%*, Kir2-1 spec inactive and KCNK9 uninduced inactive.
CCOc1ccccc1NC1=C(Cl)C(=O)N(c2ccc(OC)cc2)C1=O was read as KCNQ1 inh inactive, KCNK9 block -16.6*, KCNQ1 pot inactive, Cl transport mod -0.528, KCNK3 inh inactive, hERG rescue -11.7, KCNK9 inh conf 64.0%*, Kir2-1 spec inactive and KCNK9 uninduced 41.5%*.
`COc1cccc(/C(C)=N/N=C(\C)c2cccc(OC)c2)c1` gave KCNQ1 inh inactive, KCNK9 block -14*, KCNQ1 pot inactive, KCNK3 inh inactive, hERG rescue -5.6, KCNK9 inh conf 60.5%*, Kir2-1 spec inactive and KCNK9 uninduced inactive.
`CC1(C)CC2CC(C)(CN2C(=S)Nc2ccccc2)C1` (stereo not drawn) gave KCNQ1 inh inactive, KCNK9 block inactive, KCNQ1 pot inactive, Cl transport mod 0.447, KCNK3 inh inactive and hERG rescue -10.1.
For O=C(NC(=S)N1CCN(C/C=C/c2ccccc2)CC1)c1cccnc1 the results were KCNQ1 inh inactive, KCNK9 block inactive, KCNQ1 pot inactive, Cl transport mod 3.29, KCNK3 inh inactive and hERG rescue -9.8.
COc1ccc(NC(=O)CN(C)C(=O)/C=C/c2cn(-c3ccccc3)nc2-c2ccc(C)cc2)cc1 was read as KCNQ1 inh inactive, KCNK9 block inactive, KCNQ1 pot inactive, KCNK3 inh inactive and hERG rescue -14.2.
CC(C)CN(C(=O)CCCc1nc2ccccc2c(=O)[nH]1)c1c(N)n(Cc2ccccc2)c(=O)[nH]c1=O was read as KCNQ1 inh inactive, KCNK9 block inactive, KCNQ1 pot inactive, KCNK3 inh inactive and hERG rescue -11.7.
For CN1C(C)(C)CC(NC(=O)c2ccco2)CC1(C)C the results were KCNQ1 inh inactive, KCNK9 block inactive, KCNQ1 pot inactive, KCNK3 inh inactive and hERG rescue -9.6.
COc1ccc(NC2CCCN(C(=O)c3ccc(OC)o3)C2)cc1 (stereo not drawn) was read as KCNQ1 inh inactive, KCNK9 block inactive, KCNQ1 pot inactive, KCNK3 inh inactive, hERG rescue -10.5, KCNK9 inh conf inactive, Kir2-1 spec inactive and KCNK9 uninduced inactive.
`S=C(Nc1ccccc1Cl)Nc1ccc(Cl)cc1Cl` gave KCNQ1 inh inactive, KCNK9 block inactive, KCNQ1 pot inactive, KCNK3 inh inactive and hERG rescue -8.8.
Screening Cc1cccc(NC(=O)CC(=O)Nc2cccc(C)c2)c1 returned KCNQ1 inh inactive, KCNK9 block inactive, KCNQ1 pot inactive, KCNK3 inh inactive and hERG rescue -4.6.
`OC(COc1ccc(Cl)cc1)CN1CCN(c2cccc(Cl)c2)CC1` (stereo not drawn) gave KCNQ1 inh inactive, KCNK9 block inactive, KCNQ1 pot inactive, Cl transport mod -0.47, KCNK3 inh inactive, hERG rescue -19.9, KCNK9 inh conf inactive, Kir2-1 spec inactive and KCNK9 uninduced inactive.

Screening data (PubChem)
